This is a sample that favours compounds with a hit; in the whole collection about 2.9% have one here.
CaV13 ICDI inh: Disruptors of the CACNA1D IQ motif to Ca2+-dependent inactivation inhibitor domain association, primary screening, Förster resonance energy transfer in intact living …. 0.098% of 340,000 active. inhibition, % at 12.3 µM. HEK cells, CFP/YFP FRET ICDI-IQ, plate reader, 10 min; percent FRET-ratio fall versus neutral wells;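 active means mean replicate inhibition of at least 30% and at least 1% of replicates passing that level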
Arrestin-AP2 inh: inhibitors of human beta-arrestin and AP2 interaction; inhibition, % at 10 µM; FITC-arrestin peptide / GST-AP2 beads, flow cytometry; AP2 beta2 appendage carries R879A mutation; 0.31% of 340,000 active;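 active means inhibition above a set limit, near 3 SD of compounds lacking own fluorescence, cut at about 54% in these data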
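Assay system: GST-AP2 R879A bound to glutathione beads, E. coli-expressed; Medium: PBS with 0.05% Tween 20 and 0.1% BSA; Also added: fluorescein-tagged arrestin peptide at 50 nM final; Timing: 12 min plus 1 h, RT; Measured by: flow cytometry, FL1 (488/535 nm); Evaluation: percent drop in bead-associated FITC signal.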
ADAM17 inh: inhibitors of human ADAM17; recombinant ADAM17, EDANS/DABCYL FRET peptide cleavage; AID 720648; inhibition, % at 6.95 µM; 0.83% of 370,000 active;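 active means inhibition above the mean of compounds lying between control limits plus 3 SD, set per campaign, cut at about 8.5% in these data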
NRP1-CendR mod: modulators of CendR peptide binding to human neuropilin-1. FAM-RPARPAR peptide binding to NRP-1, fluorescence polarization. inhibition, % at 25 µM. 0.85% of 360,000 active. AID 602438. O14786;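 active means inhibition or corrected inhibition above about 18%, plus a signal ratio from 0.5 to 1.5, limit read from the data, passing the limit was not always enough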
Target sequence (O14786 whole entry, looked up): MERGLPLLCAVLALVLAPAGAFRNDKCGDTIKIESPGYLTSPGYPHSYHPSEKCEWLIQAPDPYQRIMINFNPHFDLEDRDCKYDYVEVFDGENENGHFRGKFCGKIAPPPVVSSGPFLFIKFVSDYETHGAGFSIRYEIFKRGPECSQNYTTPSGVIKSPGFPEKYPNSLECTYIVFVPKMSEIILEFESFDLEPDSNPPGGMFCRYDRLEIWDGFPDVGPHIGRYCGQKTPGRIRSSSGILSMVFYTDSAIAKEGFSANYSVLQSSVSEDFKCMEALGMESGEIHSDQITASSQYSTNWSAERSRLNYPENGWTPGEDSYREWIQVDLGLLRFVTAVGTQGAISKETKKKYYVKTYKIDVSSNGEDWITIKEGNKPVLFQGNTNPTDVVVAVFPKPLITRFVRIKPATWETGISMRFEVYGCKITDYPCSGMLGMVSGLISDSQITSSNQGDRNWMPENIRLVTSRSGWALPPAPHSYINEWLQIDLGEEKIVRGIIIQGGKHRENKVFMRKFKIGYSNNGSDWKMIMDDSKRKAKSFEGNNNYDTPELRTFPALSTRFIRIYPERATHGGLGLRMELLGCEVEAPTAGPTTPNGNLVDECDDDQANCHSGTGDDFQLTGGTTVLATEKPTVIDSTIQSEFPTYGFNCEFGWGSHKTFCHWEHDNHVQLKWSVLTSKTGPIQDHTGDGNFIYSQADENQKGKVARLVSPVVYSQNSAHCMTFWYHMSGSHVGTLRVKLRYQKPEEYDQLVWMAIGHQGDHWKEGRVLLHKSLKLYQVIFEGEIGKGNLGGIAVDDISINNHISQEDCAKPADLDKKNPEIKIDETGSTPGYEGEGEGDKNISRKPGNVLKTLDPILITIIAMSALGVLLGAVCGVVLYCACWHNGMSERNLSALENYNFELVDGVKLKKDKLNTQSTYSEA
ADAM10 inh: inhibits human ADAM10 | AID 720582 | inhibition, % at 7 µM | recombinant ADAM10, EDANS/DABCYL FRET peptide cleavage, 3 h | O14672 | 0.62% of 370,000 active;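 active means inhibition above a per-campaign cutoff equal to the mean of compounds falling between control-based bounds plus 3 SD, cut at about 20% in these data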
FAS TE block: blocks the thioesterase domain of human fatty acid synthase. recombinant FAS-TE, OMFH fluorogenic substrate, fluorescence endpoint. inhibition, % at 15 µM. 0.67% of 360,000 active;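 active means compounds whose normalised, plate-corrected inhibition of enzyme fluorescence in the single-dose primary screen is 50% or more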
ADAM10 confirm: confirmation of inhibitors of human ADAM10 | AID 743208 | 1% of 2,100 active | inhibition, % at 6.95 µM | ADAM10 QFRET peptide cleavage, EDANS fluorescence | shares compounds with ADAM10 inh;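 active means inhibition above about 20% chosen separately for each screening run, limit read from the data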
ADAM17 ctr: inhibits human ADAM17 in ADAM10 exosite counter-screen. shares compounds with ADAM10 inh. ADAM17 QFRET peptide cleavage, EDANS fluorescence. inhibition, % at 6.95 µM. 0.5% of 2,100 active. AID 743214;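 active means mean triplicate inhibition above the solvent-only control wells' mean plus 3 SD, cut at about 12% in these data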
ADAM10 ctr: inhibits human ADAM10 in ADAM17 exosite counter-screen; 47% of 2,900 active; shares compounds with ADAM17 inh; AID 743256; recombinant ADAM10, EDANS/DABCYL FRET peptide cleavage, 3 h; inhibition, % at 6.95 µM;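 active means mean inhibition over the triplicate runs exceeds the activity threshold set in the earlier primary screen, cut at about 20% in these data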
ADAM17 confirm: confirmation of inhibitors of human ADAM17 | inhibition, % at 6.95 µM | 65% of 2,900 active | shares compounds with ADAM17 inh | recombinant ADAM17, EDANS/DABCYL QFRET peptide cleavage;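 active means mean inhibition across replicates above the hit cutoff set in the primary screen, cut at about 8.5% in these data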
Hits are given with their value; i = inactive; nt = no result given; ! = not confirmed by another sample.

SMILES	CaV13 ICDI inh	Arrestin-AP2 inh	ADAM17 inh	NRP1-CendR mod	ADAM10 inh	FAS TE block	ADAM10 confirm	ADAM17 ctr	ADAM10 ctr	ADAM17 confirm
COc1ccc(CN2C(=O)[C@H]3Cc4c([nH]c5ccccc45)C(C)(C)N3C2=O)cc1	i	i	8.9	i	22.1	i	i	i	30.0	16.6
CNC(=O)[C@@H](NC(=O)[C@H](CC(C)C)[C@H](O)C(=O)NO)C(C)(C)C	nt	nt	99.0	nt	95.2	nt	99.9	102.1	105.8	101.9
Cc1ccc(C(=O)Nc2ccccc2-c2ccccc2)cc1S(=O)(=O)Nc1cccc(C)c1C	i	i	12	i	29	i	i	i	40	19
CCSc1nc2c(c(=O)[nH]c(=O)n2C)n1C/C=C(/C)Cl	i	i	i	i	19.9	i	i	i	nt	nt
CCN(CC)S(=O)(=O)c1ccc(NC(=O)c2ccc(N(C)S(C)(=O)=O)cc2)cc1	i	i	i	i	i	i	nt	nt	nt	nt
Cc1oc(-c2ccccc2)cc1C(=O)Nc1ccc(N(C)C)cc1	nt	i	i	i	21.8	i	i	i	nt	nt
CCCC[C@H]1C2CC(OC(=O)Nc3ccc(C#N)cc3)C(C2)[C@H]2CCCCN21 (some centres undefined)	nt	nt	i	nt	i	nt	nt	nt	nt	nt
CCCc1ccc(Oc2cn[nH]c2-c2ccc(O)c(C)c2O)cc1	nt	i	13.8	i	32.1	i	i	i	nt	nt
O=C(Nc1ccc2c(c1)OCCO2)C(c1ccnc2ccccc12)N1CCC(Cc2ccccc2)CC1 (centres undefined)	i	nt	19.4	i	36.7	i	i	i	i	10.3
Cc1cc(=O)n2c(nc3ccccc32)s1	i	nt	i	i	i	i	nt	nt	nt	nt
O=C(CCc1c[nH]c2ccccc12)OCc1ccc(Br)cc1	i	i	11.5	i	23.1	i	i	i	i	10.8
Cc1cc2oc(=O)cc(-c3ccccc3)c2c(C)c1-c1ccc(O)cc1	i	i	16	i	33	i	i	i	i	13
COC(=O)c1ccncc1C(=O)Nc1ccc(Oc2ncc(C(F)(F)F)cc2Cl)cc1	i	i	i	i	i	i	nt	nt	nt	nt
CC(C)c1ccc(NC(=O)c2cc(S(=O)(=O)NCC3COc4ccccc4O3)ccc2F)cc1 (centres undefined)	i	i	10.0	i	21	i	i	i	38	26
Cc1ccccc1NC(=O)CSc1nc(N)c(C#N)cc1C#N	i	i	i	i	i	i	nt	nt	nt	nt
O=C1c2ccccc2NC(c2cc(Cl)cc(Cl)c2O)N1CCc1ccccn1 (centres undefined)	i	nt	i	nt	i	nt	nt	nt	nt	nt
OC(c1ccccc1)(c1nc(-c2cccc(C(F)(F)F)c2)cs1)C(F)(F)F (centres undefined)	i	nt	13.8	i	26.0	i	i	i	35.2	19.0
CCOC(=O)C1=C(COC(=O)c2c(OC)cccc2OC)NC(=O)NC1C (centres undefined)	i	i	i	i	i	i	nt	nt	nt	nt
O=C(NCc1cccc(Cl)c1)c1ccc(S(=O)(=O)Nc2cccc(C(F)(F)F)c2)cc1	i	i	15.3	i	38.9	i	i	i	34.4	17.9
CC(=O)N(c1ccccc1C)C1CCCC1	i	i	i	i	i	i	nt	nt	nt	nt
CCN(CC)CCNC(=O)c1ccc(NC(=O)c2cccc(S(=O)(=O)N3CCc4ccccc43)c2)cc1	i	i	i	i	i	i	nt	nt	nt	nt
COc1ccc(NS(=O)(=O)c2cc([N+](=O)[O-])ccc2NN=Cc2ccccc2OCC(=O)O)cc1	i	i	i	i	i	i	nt	nt	nt	nt
COc1ccc(-n2c(SCC(=O)NNC(=S)Nc3ccccc3)nc3ccccc3c2=O)cc1	nt	nt	12	nt	26	nt	i	i	i	8.6
O=C(COc1ccc(Cl)cc1)Nc1nc(-c2cccs2)cs1	i	i	9.7	i	23	i	i	i	i	i
O=C(Nc1ccc(N2CCCC2)c(S(=O)(=O)Nc2cccc(C(F)(F)F)c2)c1)c1cccs1	i	i	15.1	i	27.6	i	i	i	41.6	23.8
SMILES	CaV13 ICDI inh	Arrestin-AP2 inh	ADAM17 inh	NRP1-CendR mod	ADAM10 inh	FAS TE block	ADAM10 confirm	ADAM17 ctr	ADAM10 ctr	ADAM17 confirm
CC(=O)Nc1cccc(-c2ccnc3c2CC(C)(C(=O)Nc2cccc(C(F)(F)F)c2)O3)c1 (centres undefined)	i	nt	8.7	i	21	i	i	i	i	10
COc1ccccc1CN1C(=O)[C@@H]2Cc3c([nH]c4ccccc34)C(C)(C)N2C1=O	i	i	i	i	i	i	nt	nt	nt	nt
COc1ccc(N/C=C2/Sc3ccccc3NC2=O)cc1	i	i	i	i	i	i	nt	nt	nt	nt
Fc1cccc(Cl)c1CSc1nnc(CNc2ccccc2)o1	i	i	13.7	i	24.3	i	i	i	i	i
COc1ccc(S(=O)(=O)N2CCC(c3nc4ccccc4o3)CC2)c(OC)c1	nt	nt	i	nt	i	nt	nt	nt	nt	nt
O=C(NCc1ccccc1)c1ccc(-c2ccc(F)c(F)c2)c2ccoc12	i	nt	i	i	i	i	nt	nt	nt	nt
COc1ccc(NC(=O)Nc2ccc3c(c2)C(=O)N([C@H](C)CO)C[C@H](C)[C@@H](CN(C)S(=O)(=O)c2cccs2)O3)cc1	i	i	16	i	21	i	i	i	i	10
CCCCN1CCCOc2cc(Br)ccc2S1(=O)=O	nt	nt	i	nt	i	nt	nt	nt	nt	nt
Cc1cc(C)c(C(=O)N2CCCC(CNS(=O)(=O)c3cccs3)C2)o1 (centres undefined)	i	i	i	i	i	i	nt	nt	nt	nt
COc1ccc2c(c1)N=C(c1[nH]c3ccccc3c1CCN1C(=O)c3ccccc3C1=O)[C@]2(O)CCN1C(=O)c2ccccc2C1=O	nt	nt	i	nt	i	nt	nt	nt	nt	nt
O=C(Cc1c(Sc2ccccc2)c2ccccc2n1Cc1ccccc1)NCCO	i	i	14	i	30	i	i	i	i	9.1

Bioassay records from PubChem.
